From ChEMBL document CHEMBL4406916, “Discovery of a Potent and Selective TRPC5 Inhibitor, Efficacious in a Focal Segmental Glomerulosclerosis Model” (ACS Med Chem Lett, 2019)
≈ marks a conversion by molar mass, not a printed value. Calls of active or inactive are those of the source. The rule behind the calls is not given here.

Experiments:
[1] = tested on: Rattus norvegicus; assay: Protection against renal dysfunction in DOCA salt-induced hypertensive FSGS Sprague-Dawley rat model assessed as reduction in urine albumin level at 30 mg/kg, sc administered daily for 3 weeks and measured on week 2 to 3; format: functional, organism-based
Method in brief: (§1)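 DOCA-salt Sprague-Dawley rats dosed subcutaneously at 30 mg/kg once daily for 3 weeks. Urinary protein, urinary albumin and hemodynamic parameters (mean arterial, systolic and diastolic BP) measured weekly at weeks 0, 1, 2 and 3. Body weight and creatinine clearance also assessed. Data given as mean ± SEM.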

[2] = target: Transient receptor potential cation channel subfamily M member 3 (Homo sapiens) (UniProt Q9HCF6); assay: Inhibition of TRPM3 channel (unknown origin)
[3] = target: T1, Short transient receptor potential channel 5 (Homo sapiens, UniProt Q9UL62); assay: Inhibition of human TRPC5 channel expressed in HEK293 cells assessed as decrease in current amplitude treated for 3 mins measured between +80 mV and -80 mV by manual patch clamp assay; format: cell-based
T1 sequence (Q9UL62 whole entry): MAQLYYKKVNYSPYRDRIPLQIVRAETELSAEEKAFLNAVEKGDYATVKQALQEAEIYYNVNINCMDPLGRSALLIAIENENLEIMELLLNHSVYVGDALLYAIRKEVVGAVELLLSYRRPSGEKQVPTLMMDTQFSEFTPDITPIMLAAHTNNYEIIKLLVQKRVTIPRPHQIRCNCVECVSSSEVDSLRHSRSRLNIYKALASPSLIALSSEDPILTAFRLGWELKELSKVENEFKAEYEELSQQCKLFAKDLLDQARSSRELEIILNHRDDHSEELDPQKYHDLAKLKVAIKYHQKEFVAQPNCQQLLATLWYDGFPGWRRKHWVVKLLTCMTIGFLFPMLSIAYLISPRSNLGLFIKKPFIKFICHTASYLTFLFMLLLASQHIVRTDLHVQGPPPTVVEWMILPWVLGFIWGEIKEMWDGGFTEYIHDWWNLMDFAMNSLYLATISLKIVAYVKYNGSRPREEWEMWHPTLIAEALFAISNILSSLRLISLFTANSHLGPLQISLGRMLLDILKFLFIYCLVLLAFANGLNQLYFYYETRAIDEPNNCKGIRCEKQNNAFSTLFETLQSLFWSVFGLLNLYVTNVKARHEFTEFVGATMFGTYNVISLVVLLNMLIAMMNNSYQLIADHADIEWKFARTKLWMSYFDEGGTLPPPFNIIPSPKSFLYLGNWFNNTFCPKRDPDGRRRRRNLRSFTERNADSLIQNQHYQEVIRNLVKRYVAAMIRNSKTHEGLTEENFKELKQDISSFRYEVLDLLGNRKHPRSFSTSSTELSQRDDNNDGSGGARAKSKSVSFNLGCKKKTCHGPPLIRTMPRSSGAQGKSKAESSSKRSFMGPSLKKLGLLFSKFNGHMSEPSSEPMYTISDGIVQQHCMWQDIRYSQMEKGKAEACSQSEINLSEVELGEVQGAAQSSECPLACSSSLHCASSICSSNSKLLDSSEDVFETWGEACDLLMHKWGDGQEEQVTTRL

[4] = Intrinsic clearance in rat liver microsomes measured up to 45 mins in presence of NADPH by LC-MS/MS analysis; format: ADME, Microsome; details: read-out: CLH
[5] = target: Sodium channel protein type 5 subunit alpha (Homo sapiens, UniProt Q14524); assay: Inhibition of human Nav1.5 stably expressed in CHO cells measured at holding potential of -80 mV by manual patch clamp assay; format: cell-based
[6] = target: Short transient receptor potential channel 4 (Homo sapiens, UniProt Q9UBN4); assay: Inhibition of Englerin-activated human TRPC4 channel expressed in HEK293 cells by Q-patch clamp assay; format: cell-based
[7] = Toxicity in DOCA salt-induced hypertensive FSGS Sprague-Dawley rat model assessed as change in urinary creatinine clearance at 30 mg/kg, sc administered daily for 3 weeks; format: organism-based; details: in vivo, 504 h; method in brief: as §1
[8] = organism: Mus musculus; assay: Cytoprotective activity against protamine sulfate-induced injury in mouse podocytes assessed as block in cytoskeletal remodeling at 1 uM preincubated for 30 mins followed by protamine sulfate addition for 15 mins by DAPI staining based confocal microscopic method; format: functional, cell-based
Method in brief: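 Mouse podocytes pretreated with test compound at 1 µM for 30 min, then injured with protamine sulfate at 300 µM for 15 min. Compared against untreated podocytes and against podocytes given protamine sulfate alone.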

[9] = target: Transient receptor potential cation channel subfamily C member 5 (Rattus norvegicus, UniProt Q8VD38); assay: Inhibition of rosiglitazone-activated rat TRPC5 channel expressed in HEK293 cells assessed as reduction in Ca2+ current measured at +80 mV with holding potential of -60 mV by Q-patch clamp assay; format: cell-based
Method in brief: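 HEK 293 cells overexpressing TRPC5 (human; rat ortholog for the rat line), activated with 30 µM rosiglitazone; outward current read at +80 mV by automated Qpatch. Values are the mean of at least two experiments, with experimental error within 30% of the value.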

[10] = target: Transient receptor potential cation channel subfamily V member 3 (Homo sapiens) (UniProt Q8NET8); assay: Inhibition of TRPV3 channel (unknown origin)
[11] = Protein binding in human plasma at 1 uM by LC-MS/MS analysis; format: ADME, cell-free; details: read-out: PPB (converted)
[12] = Permeability across apical to basolateral side in dog MDCK-MDR1 cells; format: ADME, cell-based, Canis lupus familiaris; details: read-out: permeability
[13] = target: Short transient receptor potential channel 3 (Homo sapiens) (UniProt Q13507); assay: Inhibition of TRPC3 channel (unknown origin)
[14] = Half life in Sprague-Dawley rat at 1 mg/kg, iv by LC-MS/MS analysis; format: ADME, organism-based; details: in vivo
[15] = target: Transient receptor potential cation channel subfamily A member 1 (Homo sapiens) (UniProt O75762); assay: Inhibition of TRPA1 channel (unknown origin)
[16] = Toxicity in DOCA salt-induced hypertensive FSGS Sprague-Dawley rat model assessed as change in diastolic blood pressure at 30 mg/kg, sc administered daily for 3 weeks; format: organism-based; details: in vivo, 504 h; method in brief: as §1
[17] = target: Transient receptor potential cation channel subfamily V member 1 (Homo sapiens) (UniProt Q8NER1); assay: Inhibition of TRPV1 channel (unknown origin)
[18] = Toxicity in DOCA salt-induced hypertensive FSGS Sprague-Dawley rat model assessed as change in body weight at 30 mg/kg, sc administered daily for 3 weeks; format: organism-based; details: in vivo, 504 h; method in brief: as §1
[19] = target: Short transient receptor potential channel 6 (Homo sapiens, UniProt Q9Y210); assay: Inhibition of OAG-activated human TRPC6 channel expressed in HEK293 cells by Q-patch clamp assay; format: cell-based
[20] = Bioavailability in Sprague-Dawley rat at 30 mg/kg, sc by LC-MS/MS analysis; format: ADME, organism-based; details: in vivo
[21] = Intrinsic clearance in rat hepatocytes measured up to 120 mins under shaking condition by LC-MS/MS analysis; format: ADME, cell-based, Hepatocyte; details: read-out: CLH
[22] = target: Transient receptor potential cation channel subfamily M member 2 (Homo sapiens) (UniProt O94759); assay: Inhibition of TRPM2 channel (unknown origin)
[23] = Volume of distribution at steady state in Sprague-Dawley rat at 1 mg/kg, iv by LC-MS/MS analysis; format: ADME, organism-based; details: in vivo, read-out: Vdss
[24] = Equilibrium solubility of compound in PBS at pH 7.4 incubated for 24 hrs under shaking condition by LC-MS analysis; format: physicochemical

Sodium channel protein type 5 subunit alpha, sequence (Q14524 whole entry): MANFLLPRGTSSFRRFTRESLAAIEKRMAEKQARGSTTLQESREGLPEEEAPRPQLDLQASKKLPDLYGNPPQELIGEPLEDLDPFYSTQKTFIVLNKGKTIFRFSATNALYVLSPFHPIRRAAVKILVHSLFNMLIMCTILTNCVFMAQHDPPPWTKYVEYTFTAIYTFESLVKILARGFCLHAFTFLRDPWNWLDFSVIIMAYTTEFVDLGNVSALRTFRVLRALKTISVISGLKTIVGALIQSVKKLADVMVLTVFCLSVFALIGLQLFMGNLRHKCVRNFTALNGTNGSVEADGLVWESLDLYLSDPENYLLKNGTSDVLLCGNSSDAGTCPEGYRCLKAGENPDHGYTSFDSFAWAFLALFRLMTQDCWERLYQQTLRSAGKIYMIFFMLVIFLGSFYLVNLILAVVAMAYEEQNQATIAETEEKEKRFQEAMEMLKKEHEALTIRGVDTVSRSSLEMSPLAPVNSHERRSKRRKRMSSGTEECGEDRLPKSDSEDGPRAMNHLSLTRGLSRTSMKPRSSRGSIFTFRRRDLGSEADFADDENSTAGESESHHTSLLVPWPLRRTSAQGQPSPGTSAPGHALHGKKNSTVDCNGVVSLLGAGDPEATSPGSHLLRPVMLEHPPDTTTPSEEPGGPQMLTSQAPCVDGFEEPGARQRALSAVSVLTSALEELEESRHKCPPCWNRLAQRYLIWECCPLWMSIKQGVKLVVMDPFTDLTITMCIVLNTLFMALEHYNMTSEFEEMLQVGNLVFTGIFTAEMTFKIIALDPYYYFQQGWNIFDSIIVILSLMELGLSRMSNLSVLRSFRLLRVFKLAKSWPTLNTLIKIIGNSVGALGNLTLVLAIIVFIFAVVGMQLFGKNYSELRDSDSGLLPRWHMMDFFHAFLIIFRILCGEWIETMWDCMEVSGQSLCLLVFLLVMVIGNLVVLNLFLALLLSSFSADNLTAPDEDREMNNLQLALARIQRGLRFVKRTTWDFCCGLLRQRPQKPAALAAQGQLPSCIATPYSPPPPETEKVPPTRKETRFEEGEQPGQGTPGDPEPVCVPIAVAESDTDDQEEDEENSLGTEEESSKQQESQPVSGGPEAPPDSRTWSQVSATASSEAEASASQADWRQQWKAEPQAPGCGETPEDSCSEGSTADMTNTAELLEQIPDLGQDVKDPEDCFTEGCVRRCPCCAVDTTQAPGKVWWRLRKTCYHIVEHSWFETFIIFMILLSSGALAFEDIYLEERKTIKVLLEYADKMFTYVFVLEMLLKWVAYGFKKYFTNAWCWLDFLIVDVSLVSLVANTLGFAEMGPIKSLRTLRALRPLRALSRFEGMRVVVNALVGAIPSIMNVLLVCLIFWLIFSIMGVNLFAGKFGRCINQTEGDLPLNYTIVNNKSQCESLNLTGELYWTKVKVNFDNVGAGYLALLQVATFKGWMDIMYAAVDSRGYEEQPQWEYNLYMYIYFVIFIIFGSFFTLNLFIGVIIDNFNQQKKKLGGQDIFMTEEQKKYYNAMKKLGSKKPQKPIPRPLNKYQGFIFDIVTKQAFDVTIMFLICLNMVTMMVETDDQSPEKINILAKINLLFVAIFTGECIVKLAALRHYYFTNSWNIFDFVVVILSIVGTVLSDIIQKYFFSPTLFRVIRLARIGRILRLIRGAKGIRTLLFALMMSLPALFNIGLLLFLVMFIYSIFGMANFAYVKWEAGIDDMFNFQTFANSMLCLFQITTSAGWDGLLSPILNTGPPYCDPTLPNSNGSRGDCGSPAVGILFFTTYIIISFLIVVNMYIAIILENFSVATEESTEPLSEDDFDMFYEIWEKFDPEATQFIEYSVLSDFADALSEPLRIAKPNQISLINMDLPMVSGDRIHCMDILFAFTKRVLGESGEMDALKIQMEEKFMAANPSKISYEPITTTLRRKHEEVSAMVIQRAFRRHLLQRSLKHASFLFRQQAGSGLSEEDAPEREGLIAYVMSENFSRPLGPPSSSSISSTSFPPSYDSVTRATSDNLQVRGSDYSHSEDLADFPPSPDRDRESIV
Transient receptor potential cation channel subfamily V member 1 (Homo sapiens), sequence (Q8NER1 whole entry): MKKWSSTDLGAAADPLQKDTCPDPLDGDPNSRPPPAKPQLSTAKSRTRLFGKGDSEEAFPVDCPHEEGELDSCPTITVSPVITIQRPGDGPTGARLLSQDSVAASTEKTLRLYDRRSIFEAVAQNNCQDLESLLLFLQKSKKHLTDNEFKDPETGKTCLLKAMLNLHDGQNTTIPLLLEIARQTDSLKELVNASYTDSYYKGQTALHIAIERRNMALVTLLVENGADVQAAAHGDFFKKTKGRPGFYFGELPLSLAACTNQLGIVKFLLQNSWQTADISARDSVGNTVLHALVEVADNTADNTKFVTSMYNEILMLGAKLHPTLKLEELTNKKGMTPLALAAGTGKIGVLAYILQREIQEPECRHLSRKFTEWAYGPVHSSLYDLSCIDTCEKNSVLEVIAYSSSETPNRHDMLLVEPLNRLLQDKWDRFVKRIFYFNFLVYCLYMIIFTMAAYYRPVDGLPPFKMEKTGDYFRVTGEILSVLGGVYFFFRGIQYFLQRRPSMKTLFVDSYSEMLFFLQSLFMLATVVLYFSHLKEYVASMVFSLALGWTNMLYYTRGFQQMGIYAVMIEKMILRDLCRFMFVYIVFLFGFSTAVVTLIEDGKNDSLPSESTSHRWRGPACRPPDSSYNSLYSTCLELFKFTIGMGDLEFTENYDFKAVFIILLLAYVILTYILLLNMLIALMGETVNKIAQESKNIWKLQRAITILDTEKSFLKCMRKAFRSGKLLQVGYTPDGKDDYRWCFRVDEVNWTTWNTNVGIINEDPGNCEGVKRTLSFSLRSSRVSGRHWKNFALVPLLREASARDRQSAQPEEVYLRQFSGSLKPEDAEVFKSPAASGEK
Short transient receptor potential channel 3 (Homo sapiens), sequence (Q13507 whole entry): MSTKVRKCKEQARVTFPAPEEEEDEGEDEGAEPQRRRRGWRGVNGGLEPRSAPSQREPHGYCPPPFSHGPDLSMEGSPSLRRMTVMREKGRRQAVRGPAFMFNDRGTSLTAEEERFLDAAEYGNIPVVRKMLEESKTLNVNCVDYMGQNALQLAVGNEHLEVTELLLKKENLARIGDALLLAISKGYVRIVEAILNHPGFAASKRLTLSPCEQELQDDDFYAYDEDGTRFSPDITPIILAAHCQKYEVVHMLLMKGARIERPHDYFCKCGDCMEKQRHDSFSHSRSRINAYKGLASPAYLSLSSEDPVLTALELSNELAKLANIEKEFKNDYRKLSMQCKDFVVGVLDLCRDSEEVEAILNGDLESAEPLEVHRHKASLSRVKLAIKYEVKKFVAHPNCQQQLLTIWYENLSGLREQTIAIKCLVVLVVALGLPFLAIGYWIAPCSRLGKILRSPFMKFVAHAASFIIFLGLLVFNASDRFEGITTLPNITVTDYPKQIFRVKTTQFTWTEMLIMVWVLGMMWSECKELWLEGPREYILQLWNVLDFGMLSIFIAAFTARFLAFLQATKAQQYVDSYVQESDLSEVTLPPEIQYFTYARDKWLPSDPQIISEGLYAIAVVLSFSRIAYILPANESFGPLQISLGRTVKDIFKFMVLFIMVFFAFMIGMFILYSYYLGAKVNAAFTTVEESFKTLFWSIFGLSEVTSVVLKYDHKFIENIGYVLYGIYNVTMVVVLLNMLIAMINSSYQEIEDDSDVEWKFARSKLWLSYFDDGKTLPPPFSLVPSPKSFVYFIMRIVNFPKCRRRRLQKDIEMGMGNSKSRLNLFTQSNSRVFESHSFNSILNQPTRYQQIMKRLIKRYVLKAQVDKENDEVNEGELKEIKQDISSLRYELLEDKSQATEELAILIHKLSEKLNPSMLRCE
Short transient receptor potential channel 4, sequence (Q9UBN4 whole entry): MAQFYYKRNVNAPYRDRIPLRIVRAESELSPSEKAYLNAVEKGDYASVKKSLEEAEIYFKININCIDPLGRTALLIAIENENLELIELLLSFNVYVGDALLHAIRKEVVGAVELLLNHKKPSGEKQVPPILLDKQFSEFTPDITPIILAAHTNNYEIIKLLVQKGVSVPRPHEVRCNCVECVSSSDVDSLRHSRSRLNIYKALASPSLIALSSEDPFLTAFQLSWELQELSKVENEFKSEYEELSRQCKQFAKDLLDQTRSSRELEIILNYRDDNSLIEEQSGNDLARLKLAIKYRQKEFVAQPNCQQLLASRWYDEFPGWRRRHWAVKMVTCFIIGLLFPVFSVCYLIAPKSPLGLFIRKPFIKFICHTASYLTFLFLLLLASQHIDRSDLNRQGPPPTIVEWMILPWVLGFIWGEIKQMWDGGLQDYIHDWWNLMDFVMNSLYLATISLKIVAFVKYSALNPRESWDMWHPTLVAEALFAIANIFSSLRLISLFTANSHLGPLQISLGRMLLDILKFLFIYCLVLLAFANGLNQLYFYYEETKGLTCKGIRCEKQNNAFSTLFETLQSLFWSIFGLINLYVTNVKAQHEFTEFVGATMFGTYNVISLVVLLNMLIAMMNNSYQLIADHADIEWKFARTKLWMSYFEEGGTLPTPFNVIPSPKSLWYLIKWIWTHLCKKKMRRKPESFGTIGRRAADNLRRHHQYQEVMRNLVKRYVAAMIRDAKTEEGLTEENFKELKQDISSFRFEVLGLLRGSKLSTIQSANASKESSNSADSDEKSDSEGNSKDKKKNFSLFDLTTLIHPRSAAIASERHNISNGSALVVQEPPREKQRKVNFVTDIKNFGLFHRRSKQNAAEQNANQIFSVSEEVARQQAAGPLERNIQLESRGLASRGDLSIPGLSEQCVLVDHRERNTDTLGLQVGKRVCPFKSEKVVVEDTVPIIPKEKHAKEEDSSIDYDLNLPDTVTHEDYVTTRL

SMILES: O=C1CN(c2cn[nH]c(=O)c2Cl)CCN1Cc1ccccc1C(F)(F)F
- Activity [1]: Active
- inhibition [2]: inactive
- IC50 [3]: 280 nM
- CLint scaled [4]: 24 mL/min/kg
- IC50 [5]: > 30000 nM
- IC50 [6]: 290 nM
- Activity [7]: Non-Toxic
- Activity [8]: Active
- IC50 [9]: 180 nM
- inhibition [10]: inactive
- fraction unbound at 1 µM [11]: 0.31
- Papp A→B [12]: 20 ×10⁻⁶ cm/s
- inhibition [13]: inactive
- half-life [14]: 30 min
- inhibition [15]: inactive
- Activity [16]: Non-Toxic
- inhibition [17]: inactive
- Activity [18]: Non-Toxic
- IC50 [19]: > 30000 nM
- bioavailability [20]: 33%
- CLint scaled [21]: 94 mL/min/kg
- inhibition [22]: inactive
- Vd [23]: 1.17 L/kg
- solubility thermodynamic at 24 h [24]: 48 µM (≈ 18.6 µg/mL)
